The values that follow come from ChEMBL document CHEMBL5661981 (PLoS One, 2011).

As usually defined, the IC50 is the concentration needed to halve the response being measured.

The subject of one data set is NIH3T3. Description: Antiproliferative activity against mouse NIH3T3 cells harboring EGFR T790M/L858R double mutant assessed as reduction in cell viability after 72 hrs by SRB assay. The data set is classed as functional, cell-based. To be noted: dose 0.19-6.25 µM. An outline of the steps: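 Parental NIH3T3 and laboratory-built NIH3T3 overexpressing EGFR T790M/L858R treated with indicated concentrations for 72 h; viability by sulforhodamine B; IC50 from three independent experiments.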
Background: In SRB staining, fixed cells bind dye roughly in proportion to their protein.

For the next data set, the system named is NCI-H1975. The experiment in a line: Antiproliferative activity against human NCI-H1975 cells harboring EGFR T790M/L858R double mutant assessed as reduction in cell viability after 72 hrs by SRB assay. The data set is classed as functional, cell-based. The note with it: dose 0.19-6.25 µM. An outline of the steps:
(§1)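 Cell lines from ATCC; exposed to indicated concentrations for 72 h and growth read by sulforhodamine B (SRB) assay; IC50 values derived.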

The next data set concerns MDA-MB-468. Description: Antiproliferative activity against human MDA-MB-468 cells assessed as reduction in cell viability after 72 hrs by SRB assay. Type of data set: functional, cell-based. The note with it: MDA-MB-468, 72 h. An outline of the steps: as §1
Data set [1] deals with A549. The experiment in a line: Antiproliferative activity against human A549 cells assessed as reduction in cell viability after 72 hrs by SRB assay. To be noted: A549, 72 h. Type of data set: functional, cell-based. A digest of the protocol: as §1
In a further data set the test system is NCI-H23. Description: Antiproliferative activity against human NCI-H23 cells assessed as reduction in cell viability after 72 hrs by SRB assay. The data set is classed as functional, cell-based. To be noted: NCI-H23, 72 h. A digest of the protocol:
as §1

Data set [2] relates to SK-OV-3. The experiment in a line: Antiproliferative activity against human SK-OV-3 cells assessed as reduction in cell viability after 72 hrs by SRB assay. The data set is classed as functional, cell-based. To be noted: SK-OV-3, 72 h. An outline of the steps: as §1
Data set [3] has as its system SK-OV-3. The experiment in a line: Antiproliferative activity against human SK-OV-3 cells assessed as decrease in number of colony formation at 0.1 to 5 uM after 1 to 2 weeks by microscope analysis. Type of data set: functional, cell-based. To be noted: dose 0.1-5 µM, time 1-2 weeks. A digest of the protocol:
(§2)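 Cells at 8000/mL exposed to drug in 1 mL 0.3% basal medium Eagle's agar with 10% FBS; kept 2 weeks at 37°C, 5% CO2. Average colony number counted and colonies photographed; mean of triplicate samples, SE bars, Student's test.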

The subject of data set [4] is A549. The experiment in a line: Antiproliferative activity against human A549 cells assessed as decrease in number of colony formation at 0.1 to 5 uM after 1 to 2 weeks by microscope analysis. Type of data set: functional, cell-based. The note with it: dose 0.1-5 µM, time 1-2 weeks. A digest of the protocol: as §2
The subject of data set [5] is SK-OV-3. Description: Antiproliferative activity against human SK-OV-3 cells transfected with ErbB2 siRNA assessed as reduction in cell viability at 1.25 to 6.25 uM after 72 hrs by SRB assay. The data set is classed as functional, cell-based. To be noted: dose 1.25-6.25 µM. An outline of the steps: (§3)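 SK-OV-3 cells transfected with siRNA (final 50 nmol/L; one ErbB2 pair, two independent EGFR pairs, plus control siRNA) using oligofectamine; drug added 48 h after transfection, growth measured by SRB. Three independent experiments; significance by t test.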

The subject of data set [6] is SK-OV-3. The experiment in a line: Antiproliferative activity against human SK-OV-3 cells transfected with EGFR siRNA assessed as reduction in cell viability at 1.25 to 6.25 uM after 72 hrs by SRB assay. Type of data set: functional, cell-based. The note with it: dose 1.25-6.25 µM. An outline of the steps:
as §3

Data set [7] has as its system SK-OV-3. Description: Antitumor activity against human SK-OV-3 cells over expressing ErbB2 xenografted in nude mouse assessed as reduction in growth at 25 to 100 mg/kg, po administered twice daily for 28 days. The data set is classed as functional, organism-based. To be noted: dose 25-100 mg/kg, time 28.0 day. A general note: A xenograft is tissue or cells of one species grown in another, often human tumour cells in immunodeficient mice.

The subject of data set [8] is SK-OV-3. The experiment in a line: Antitumor activity against human SK-OV-3 cells over expressing ErbB2 xenografted in nude mouse assessed as reduction in growth at 25 to 100 mg/kg, po administered twice daily for 7 days relative to control. The data set is classed as functional. Also on record: scale not given: the % may be the effect or the level left. To be noted: dose 25-100 mg/kg, time 7 day.

The test system of data set [9] is Calu-3. Description: Antitumor activity against human Calu-3 cells over expressing ErbB2 xenografted in nude mouse assessed as reduction in growth at 25 to 100 mg/kg, po administered twice daily for 21 days. The data set is classed as functional, organism-based. The note with it: dose 25-100 mg/kg, time 21.0 day.
The next data set deals with HO-8910. Description: Antitumor activity against human HO-8910 cells xenografted in nude mouse assessed as reduction in growth at 25 to 100 mg/kg, po administered twice daily for 21 days. Type of data set: functional, organism-based. The note with it: dose 25-100 mg/kg, time 21.0 day.
For data set [10], the system named is A549. Description: Antitumor activity against human A549 cells xenografted in nude mouse assessed as reduction in growth at 25 to 100 mg/kg, po administered twice daily for 32 days. The data set is classed as functional, organism-based. To be noted: dose 25-100 mg/kg, time 32.0 day.
Data set [11] can be described thus: Toxicity in nude mouse xenografted with human SK-OV-3 cells over expressing ErbB2 assessed as effect on body weight at 25 to 100 mg/kg, po administered twice daily for 28 days. Type of data set: organism-based. To be noted: in vivo, 672 h, dose 25-100 mg/kg, time 28 day.
The subject of data set [12] is Mus musculus. The experiment in a line: In vivo inhibition of EGFR phosphorylation in human SK-OV-3 cells over expressing ErbB2 xenografted in nude mouse at 100 mg/kg, po measured after 2 to 24 hrs by Western blot analysis. The data set is classed as functional, organism-based. To be noted: time lower 2.0 hrs, time upper […]. An outline of the steps:
(§4)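 Nude mice bearing established SK-OV-3 tumors (~200 mm3) given a single 100 mg/kg dose; tumor extracts collected at indicated times and EGFR and ErbB2 phosphorylation assessed by immunoblotting.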

In data set [13] the test system is Mus musculus. The experiment in a line: In vivo inhibition of ErbB2 phosphorylation in human SK-OV-3 cells over expressing ErbB2 xenografted in nude mouse at 100 mg/kg, po measured after 2 to 24 hrs by Western blot analysis. The data set is classed as functional, organism-based. The note with it: time lower 2.0 hrs, time upper […]. A digest of the protocol:
as §4

Data set [14] has as its system Mus musculus. Description: Antitumor activity against FVB-2/Nneu transgenic mouse breast cancer model assessed as reduction in tumor growth at 25 to 100 mg/kg, po administered twice daily for 21 days. The data set is classed as functional, organism-based. The note with it: dose 25-100 mg/kg, time 21.0 day.
Data set [15] concerns Mus musculus. The experiment in a line: Antitumor activity against FVB-2/Nneu transgenic mouse breast cancer model assessed as reduction in tumor growth at 25 to 100 mg/kg, po administered twice daily for 11 days relative to control. To be noted: dose 25-100 mg/kg, time 11 day. On the set-up: scale not given: the % may be the effect or the level left. Type of data set: functional.

A short description of data set [16]: Toxicity in FVB-2/Nneu transgenic mouse breast cancer model assessed as decrease in body weight at 25 to 100 mg/kg, po administered twice daily for 21 days relative to control. Type of data set: organism-based. Also on record: scale not given: the % may be the effect or the level left. The note with it: in vivo, 504 h, dose 25-100 mg/kg, time 21 day.
Data set [17] deals with Epidermal growth factor receptor (Homo sapiens), P00533 [L858R,T790M]. To be noted: NIH3T3, dose 1-100 nM, time 6.0 hrs.
Data set [18] has the same test system. The note with it: NCI-H1975, dose 10-100 nM, time 4.25 hrs.
Data set [19] shares this test system. The note with it: NCI-H1975, dose 10-100 nM, time 4.25 hrs. The source holds these as a separate data set.
For data set [20] the test system is unchanged. To be noted: NCI-H1975, dose 10-100 nM, time 4.25 hrs. This is another data set of the same source.
Data set [21] relates to SK-OV-3. The experiment in a line: Antitumor activity against human SK-OV-3 cells over expressing ErbB2 xenografted in nude mouse assessed as reduction in growth at 50 mg/kg, po administered twice daily for 28 days. The data set is classed as functional, organism-based. To be noted: time 28.0 day.
The subject of data set [22] is Calu-3. Description: Antitumor activity against human Calu-3 cells over expressing ErbB2 xenografted in nude mouse assessed as reduction in growth at 50 mg/kg, po administered twice daily for 28 days. The note with it: time 28.0 day. Type of data set: functional, organism-based.

Activity calls are given as the source filed them. No cut-off for these calls is given here. Where only a bound is given, the exact number is not on record here.

Sequence of Epidermal growth factor receptor (Homo sapiens), P00533 [L858R,T790M] (P00533 whole entry T790M/L858R, looked up): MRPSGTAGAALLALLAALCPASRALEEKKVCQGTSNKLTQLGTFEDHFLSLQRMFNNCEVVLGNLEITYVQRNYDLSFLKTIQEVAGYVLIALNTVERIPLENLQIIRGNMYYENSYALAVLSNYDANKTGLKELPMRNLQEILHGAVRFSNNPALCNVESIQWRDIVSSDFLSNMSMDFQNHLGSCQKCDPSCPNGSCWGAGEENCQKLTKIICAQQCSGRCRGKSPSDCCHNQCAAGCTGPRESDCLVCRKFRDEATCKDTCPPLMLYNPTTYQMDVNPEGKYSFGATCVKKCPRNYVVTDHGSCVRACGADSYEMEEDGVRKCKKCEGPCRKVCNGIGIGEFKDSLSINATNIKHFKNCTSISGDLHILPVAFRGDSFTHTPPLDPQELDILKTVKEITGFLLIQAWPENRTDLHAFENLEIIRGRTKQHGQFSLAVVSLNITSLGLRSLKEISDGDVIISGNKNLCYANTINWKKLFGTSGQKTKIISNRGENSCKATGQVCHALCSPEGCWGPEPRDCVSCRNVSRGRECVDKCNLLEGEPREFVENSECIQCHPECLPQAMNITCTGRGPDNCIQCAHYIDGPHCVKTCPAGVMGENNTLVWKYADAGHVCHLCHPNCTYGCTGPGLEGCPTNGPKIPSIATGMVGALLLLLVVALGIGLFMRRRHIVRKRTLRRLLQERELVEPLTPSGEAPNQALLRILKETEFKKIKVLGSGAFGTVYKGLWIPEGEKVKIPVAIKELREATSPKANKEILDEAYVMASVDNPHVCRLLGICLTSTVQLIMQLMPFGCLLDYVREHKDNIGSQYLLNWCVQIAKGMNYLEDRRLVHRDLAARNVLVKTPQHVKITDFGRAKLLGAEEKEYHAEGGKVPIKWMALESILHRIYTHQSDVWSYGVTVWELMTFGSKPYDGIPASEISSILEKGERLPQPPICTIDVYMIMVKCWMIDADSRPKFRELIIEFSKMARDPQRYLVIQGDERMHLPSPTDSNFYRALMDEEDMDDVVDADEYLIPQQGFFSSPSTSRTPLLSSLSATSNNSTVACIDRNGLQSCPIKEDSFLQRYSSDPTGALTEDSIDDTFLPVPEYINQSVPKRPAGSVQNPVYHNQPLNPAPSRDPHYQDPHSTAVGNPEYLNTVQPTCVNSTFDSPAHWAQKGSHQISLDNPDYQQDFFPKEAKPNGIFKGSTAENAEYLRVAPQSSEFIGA

With `C=CC(=O)Nc1ccc2ncnc(Nc3ccc(OCc4cccc(F)c4)c(Cl)c3)c2c1` [ALLITINIB], the Activity result is “Dose-Dependent Effect” in the data set with NIH3T3; ~100% in the data set on SK-OV-3 [8]; “Non-Toxic” in data set [11]; ~100% in the data set with Mus musculus [15]; < 20% in [16]. Also, the inhibition entry (with NCI-H1975; in data set [18]; in [19]; in data set [20]) was “Dose-Dependent Effect” throughout. Further, the IC50 with MDA-MB-468, with A549 [1], in the data set with NCI-H23 and with SK-OV-3 [2] was 6.2 µM throughout. For the same compound, the outcome in the data set with SK-OV-3 [3], in the data set on A549 [4], in the data set on SK-OV-3 [6], with SK-OV-3 [7], with Calu-3 [9] and in the data set with HO-8910 was Active. For the same compound, the outcome in the data set on A549 [10] and with Mus musculus [14] was Active. Also, the result with SK-OV-3 [5] was inactive. The inhibition entry (with Mus musculus [12]; in the data set with Mus musculus [13]; in [17]) was “Active” throughout.
Take `CS(=O)(=O)CCNCc1ccc(-c2ccc3ncnc(Nc4ccc(OCc5cccc(F)c5)c(Cl)c4)c3c2)o1`: the result with SK-OV-3 [21] and in the data set with Calu-3 [22] was Active.
